An excerpt weighted towards active compounds, which were near 1.8% of everything screened.
UHRF1 binding: UHRF1 methylated DNA binding inhibitors, primary screen, counter-screen for MBD2 inhibitor project, biochemical, TR-FRET, human UHRF1, single concentration; UHRF1 binding to methylated oligo; inhibition, % at 4.4 µM; 370,000 compounds, 0.75% hits; AID 687016, 2013;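 note: UHRF1 SRA domain binding a hemimethylated CpG hairpin DNA probe; 0% = median of test compound wells and 100% = reference inhibitor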
NSD2 inh: NSD2 histone methyltransferase inhibitors, primary screen, biochemical, AlphaScreen, single concentration, set 2. Histone-lysine N-methyltransferase NSD2 (Homo sapiens), O96028. NSD2 peptide methylation, 120 min. inhibition, % at 12.5 µM. 310,000 compounds, 0.54% hits; in the data active = inhibition above about 50%
MBD2 inh: inhibitors of MBD2 binding to methylated DNA, primary screen, biochemical, TR-FRET, DNA-binding domain, human; MBD2 binding to methylated oligonucleotide; 370,000 compounds, 0.31% hits; inhibition, % at 4.4 µM; AID 686964, 2013; in the data active = inhibition above about 13%
LEDGF integ inh: blockers of LEDGF/p75-dependent integrase strand transfer – biochemical, TR-FRET, high throughput, primary screen | HIV-1 integrase (with human LEDGF/p75) | TR-FRET IN-LEDGF/p75 DNA integration, Eu/Cy5 | inhibition, % at 3.7 µM | 370,000 compounds, 0.64% hits | AID 743269, 2014;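 active = inhibition above the screen-wide mean plus 3 SD, cut at about 13% in these data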;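 note: signal is the Cy5 over europium emission ratio at 671 and 618 nm; 0% = plate median of compound wells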
Casp6 inh: human caspase-6 inhibitors, primary screen, biochemical, VEID-R110 fluorescence, single point, set 2; P55212; purified caspase-6, Z-VEID-R110 cleavage fluorescence; inhibition, % at 12.5 µM; 350,000 compounds, 0.53% hits; AID 686996, 2013;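 active = mean inhibition across replicates at least about 35%, with every replicate also reaching that limit, limit read from the data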;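 note: 0% = median of neutral control wells and 100% = no fluorescence left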
Target sequence (P55212 24-179 limits assumed): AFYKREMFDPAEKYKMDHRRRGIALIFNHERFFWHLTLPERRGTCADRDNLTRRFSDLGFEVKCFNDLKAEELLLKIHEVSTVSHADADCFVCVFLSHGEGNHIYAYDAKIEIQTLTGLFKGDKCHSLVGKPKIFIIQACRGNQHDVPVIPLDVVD
Target sequence (P55212 194-293 limits assumed): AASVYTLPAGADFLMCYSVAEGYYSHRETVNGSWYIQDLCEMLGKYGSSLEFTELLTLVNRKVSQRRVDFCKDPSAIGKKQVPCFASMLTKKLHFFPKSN
TDP2 inh: human TDP2 enzyme inhibitors, primary screen, biochemical, epi absorbance, recombinant enzyme. Tyrosyl-DNA phosphodiesterase 2 (Homo sapiens), O95551. T5PNP hydrolysis, p-nitrophenol absorbance 415 nm. inhibition, % at 12.8 µM. 370,000 compounds, 0.34% hits. AID 720702, 2013;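 active = inhibition above the mean of all tested compounds plus 3 SD, set per campaign, cut at about 25% in these data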;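 note: 0% = DMSO with enzyme and 100% = buffer with substrate but no TDP2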
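Test system: Human TDP2 enzyme | Reagent: 5 mM T5PNP | Compound dosing: 12.8 µM single point, 1% DMSO | Incubation: Enzyme reaction with compound for 2 h at 37 °C | Technique: p-Nitrophenol epi absorbance | Read-out: % inhibition relative to enzyme-containing and enzyme-free wells | Benchmarks: High control without enzyme, low control DMSO plus TDP2 | Replicates: Singlicate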
UHRF1 ctr MBD2: UHRF1 methylated DNA binding inhibitors, counter-screen for MBD2 inhibitor project, biochemical, TR-FRET, human UHRF1; inhibition, % at 4.4 µM; UHRF1 binding to methylated oligonucleotide; 1,000 compounds, 25% hits; AID 720530, 2013; shares compounds with MBD2 inh;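 note: UHRF1 SRA domain binding a labeled hemimethylated CpG hairpin DNA; 0% = vehicle only and 100% = reference inhibitor with vehicle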
MBD2 DBD conf: inhibitors of MBD2 binding to methylated DNA, confirmation, biochemical, TR-FRET, DNA-binding domain, human; shares compounds with MBD2 inh; TR-FRET MBD2-DBD binding to methylated oligonucleotide; inhibition, % at 4.4 µM; 1,000 compounds, 26% hits; AID 720531, 2013; in the data active = inhibition above about 14%
Numbers without * were called inactive; nt = not tested or not shown. Cut-off read from the data, not from the text of the source, unless noted: active = inhibition above about 21%; inactive = the rest.

SMILES	UHRF1 binding	NSD2 inh	MBD2 inh	LEDGF integ inh	Casp6 inh	TDP2 inh	UHRF1 ctr MBD2	MBD2 DBD conf
O=C(c1ccc(S(=O)(=O)N2CCC(c3nc4ccccc4[nH]3)CC2)cc1)N1CCOCC1	22*	nt	14*	1	nt	3	6	9
O=[N+]([O-])c1ccc(NN=Cc2cc(Br)ccc2O)nc1	-3	4	18*	0	6	1	4	1
COc1ccccc1C(=O)NC(CCSC)C(=O)NCC(c1cccs1)N(C)C (stereo not drawn)	3	31	14*	0	-4	0	11	2
Cn1nc2c(c1C(=O)N1CCCC(C(=O)c3cc(F)ccc3F)C1)CCCC2 (stereo not drawn)	1	-1	2	0	-3	1	nt	nt
O=C(NCc1ccncc1)C1CCC(=O)N(CCc2ccc(Cl)cc2)C1 (stereo not drawn)	49*	-2	24*	1	0	2	6	2
C[C@@H]1CN([C@@H](C)CO)C(=O)c2cc(NS(=O)(=O)c3cccs3)ccc2O[C@H]1CN(C)Cc1ccc2c(c1)OCO2	nt	nt	nt	nt	0	nt	nt	nt
CN(C)C(=O)c1ccc(-c2ccccc2[C@@H]2[C@@H](CO)N(C(=O)C3CCCCC3)[C@H]2C#N)cc1	nt	nt	nt	nt	-1	nt	nt	nt
CCCc1nc2c3ccccc3ccn2c1Cc1ccc(OC)cc1C	26*	nt	16*	4	1	-3	10	6
CCNC(=O)C[C@@H]1CC[C@@H]2[C@H](COC[C@@H](O)CN2Cc2ccncc2)O1	nt	nt	nt	nt	0	nt	nt	nt
CCC(=O)N1CC2(C1)CN(C(=O)NC1CCCC1)[C@H](CO)c1c2c2ccc(OC)cc2n1C	nt	nt	nt	nt	-1	nt	nt	nt
COc1ccc(NC(=O)C[C@@H]2C(=O)N(c3ccc(OC)cc3)CC2(C)C)cc1	-3	nt	40*	4	0	7	1	6
CCCc1nc2c(C)cc(Br)cn2c1Cc1ccccc1	22*	nt	13*	-1	0	-5	11	6
COc1ccc(OCc2nn3c(-c4ccccn4)nnc3s2)cc1	0	-5	22*	3	nt	10	5	3
Cc1ccc(C)c(S(=O)(=O)N2CCN(c3ncccn3)CC2)c1	3	-2	15*	-2	-1	-5	8	3
O=C(CN1C(=O)/C(=C/c2ccco2)SC1=S)Nc1ccc(C(=O)O)c(O)c1	79*	135*	20*	90*	73*	21	26*	7
CN(CC(=O)Nc1ccc(N2CCOCC2)cc1)C(=O)CCNC(=O)c1ccccc1Cl	5	1	14*	-6	2	-10	10	2
COC(=O)[C@H](C(C)C)N(Cc1cn(CC2CCCCC2)nn1)S(=O)(=O)c1ccc(F)cc1Br	19	nt	17*	4	nt	-9	7	7
CN1CCC(N2CCN(C3CN(Cc4cn(Cc5cccc(C(F)(F)F)c5)nn4)S(=O)(=O)C3)CC2)CC1 (stereo not drawn)	23*	nt	14*	0	-107	5	12	7
CN(C)c1ccc(NC(=O)c2cn(-c3ccccc3)nc2-c2cccs2)cc1	0	3	0	-3	nt	-5	nt	nt
CCN(CC)c1ccc(C(=C2C=CC(=[N+](CC)CC)C=C2)c2ccccc2)cc1	-1	27	-3	1	3	9	nt	nt
